Measurements as given in ChEMBL document CHEMBL4715819, “Bicyclic Helical Peptides as Dual Inhibitors Selective for Bcl2A1 and Mcl-1 Proteins” (J Med Chem, 2018).
Activity calls are given as the source filed them. The calls are words filed in the database; no cut-off is given here. Positions of bridges follow the written chain, without caps; N, C: chain ends. Non-standard residues stand in square brackets, D forms with d. Residues, ends and D or L forms follow the SMILES beside them. ξ: configuration not given here. *: point of attachment. S5 = C=CCCC[C@](C)(N)C(=O)O; Acryloyl = C=CC(=O)*; Propionyl = CCC(=O)*; ξDap = NCC(N)C(=O)O

Experiments:
[1] = biological target: T1, Bcl-2-related protein A1 (Homo sapiens) (UniProt Q16548); assay: Covalent binding affinity to human Bcl2A1 assessed as inactivation constant by FBid based FP assay
T1 sequence (whole entry): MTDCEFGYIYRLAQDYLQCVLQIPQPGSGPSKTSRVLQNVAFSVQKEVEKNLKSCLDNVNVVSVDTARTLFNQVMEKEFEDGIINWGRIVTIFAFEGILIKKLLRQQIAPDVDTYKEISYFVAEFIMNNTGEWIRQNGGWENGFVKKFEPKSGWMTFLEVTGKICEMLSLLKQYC

[2] = biological target: T2, Bcl-2-related protein A1 (Homo sapiens, UniProt Q16548); assay: (§1) Binding affinity to human Bcl2A1 incubated for 2 hrs by FBid based competitive FP assay
T2 sequence (Q16548 whole entry): T1 sequence (whole entry)

[3] = biological target: T3, Induced myeloid leukemia cell differentiation protein Mcl-1 (Homo sapiens, UniProt Q07820); assay: Binding affinity to human Mcl1 incubated for 2 hrs by FBid based competitive FP assay
[4] = biological target: T2, Bcl-2-related protein A1; assay: Covalent binding affinity to human Bcl2A1 by FBid based FP assay
[5] = biological target: T1, Bcl-2-related protein A1 (Homo sapiens); assay: Covalent binding affinity to human Bcl2A1 assessed as Kinact/Ki ratio by FBid based FP assay
[6] = biological target: T1, Bcl-2-related protein A1 (Homo sapiens); assay: Covalent binding affinity to Bcl2A1 in human U937 cells at 0.1 to 50 uM incubated for 24 hrs by Western blot analysis; details: U-937, dose 0.1-50 µM
[7] = biological target: T1, Bcl-2-related protein A1 (Homo sapiens); assay: Covalent binding affinity to human Bcl2A1 incubated for 2 hrs by SDS-PAGE electrophoresis
[8] = biological target: T3, Induced myeloid leukemia cell differentiation protein Mcl-1; assay: Binding affinity to human Mcl1 by FBid based FP assay
[9] = biological target: T4, Bcl-2-like protein 2 (Homo sapiens) (UniProt Q92843); assay: Binding affinity to human Bcl-w incubated for 2 hrs by FBid based competitive FP assay
T4 sequence (whole entry): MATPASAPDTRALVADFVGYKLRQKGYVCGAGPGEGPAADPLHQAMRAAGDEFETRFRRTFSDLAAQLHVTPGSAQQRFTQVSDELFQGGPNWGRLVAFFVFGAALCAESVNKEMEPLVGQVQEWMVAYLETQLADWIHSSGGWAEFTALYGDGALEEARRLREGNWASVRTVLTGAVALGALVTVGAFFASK

[10] = biological target: Bcl-2-like protein 1 (Homo sapiens) (UniProt Q07817); assay: Binding affinity to human Bcl-xL incubated for 2 hrs by FBid based competitive FP assay
[11] = biological target: Apoptosis regulator Bcl-2 (Homo sapiens) (UniProt P10415); assay: Binding affinity to human Bcl2 incubated for 2 hrs by FBid based competitive FP assay
[12] = biological target: T1, Bcl-2-related protein A1 (Homo sapiens); assay: as §1
[13] = tested on: SK-MEL-28; assay: Cytotoxicity in human SK-MEL-28 cells assessed as reduction in cell viability incubated for 48 hrs by MTT assay; type: functional, cell-based; details: for IC50: SK-MEL-28, 48 h
In short: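 SK-MEL-28 cells grown in DMEM with 10% FBS and penicillin/streptomycin. Peptide applied over a concentration series for 48 h. Viability read by MTT, and IC50 taken from the dose–response.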

[14] = tested on: SK-MEL-28; assay: Toxicity in human SK-MEL-28 cells at 50 uM incubated for 30 mins by LDH release assay; type: cell-based; details: sk-mel-28, 0.5 h
[15] = biological target: Bcl-2-like protein 11/Bcl-2-related protein A1 (Homo sapiens) (UniProt O43521+Q16548); assay: Inhibition of Bcl2A1-Bim interaction in human SK-MEL-28 cells at 30 uM incubated for 24 hrs by immunoprecipitation assay; type: cell-based
[16] = biological target: Induced myeloid leukemia cell differentiation protein Mcl-1/Bcl-2-like protein 11 (Homo sapiens) (UniProt Q07820+O43521); assay: Inhibition of Mcl1-Bim interaction in human SK-MEL-28 cells at 30 uM incubated for 24 hrs by immunoprecipitation assay; type: cell-based
[17] = tested on: SK-MEL-28; assay: Synergistic cytotoxicity in human SK-MEL-28 cells assessed as reduction in cell viability at 1.25 to 30 uM incubated for 48 hrs in presence of etoposide by MTT assay; type: functional, cell-based; details: dose 1.25-30 µM
[18] = biological target: T1, Bcl-2-related protein A1 (Homo sapiens); assay: Covalent binding affinity to human Bcl2A1 incubated for 2 hrs by in presence of trypsin by MS/MS analysis
In short: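 A1 at 1 μM incubated with peptide at 10 μM, 2 h, in pH 7.2 buffer. Intact conjugate mass checked by MS. The conjugate gel band was trypsin-digested and the Cys55-bearing A1 fragment with bound peptide identified by mass spectrometry.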

T3 sequence (Q07820 whole entry): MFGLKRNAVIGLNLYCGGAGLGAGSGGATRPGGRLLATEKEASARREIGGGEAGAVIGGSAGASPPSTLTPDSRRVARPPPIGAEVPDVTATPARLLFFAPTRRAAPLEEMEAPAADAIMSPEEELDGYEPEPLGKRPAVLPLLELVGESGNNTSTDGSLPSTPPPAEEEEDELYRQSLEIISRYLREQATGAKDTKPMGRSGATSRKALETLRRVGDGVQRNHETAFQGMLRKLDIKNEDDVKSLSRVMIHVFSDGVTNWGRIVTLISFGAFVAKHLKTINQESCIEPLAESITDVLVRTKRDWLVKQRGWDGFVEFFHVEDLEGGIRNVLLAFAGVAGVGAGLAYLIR
Bcl-2-like protein 1 (Homo sapiens), sequence (Q07817 whole entry): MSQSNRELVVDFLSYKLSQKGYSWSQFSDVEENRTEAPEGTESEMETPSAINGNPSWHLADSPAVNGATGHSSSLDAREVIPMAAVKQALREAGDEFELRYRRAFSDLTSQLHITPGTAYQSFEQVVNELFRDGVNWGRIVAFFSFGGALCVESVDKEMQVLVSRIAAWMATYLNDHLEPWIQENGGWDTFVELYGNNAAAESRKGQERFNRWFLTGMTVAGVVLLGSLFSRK
Apoptosis regulator Bcl-2 (Homo sapiens), sequence (P10415 whole entry): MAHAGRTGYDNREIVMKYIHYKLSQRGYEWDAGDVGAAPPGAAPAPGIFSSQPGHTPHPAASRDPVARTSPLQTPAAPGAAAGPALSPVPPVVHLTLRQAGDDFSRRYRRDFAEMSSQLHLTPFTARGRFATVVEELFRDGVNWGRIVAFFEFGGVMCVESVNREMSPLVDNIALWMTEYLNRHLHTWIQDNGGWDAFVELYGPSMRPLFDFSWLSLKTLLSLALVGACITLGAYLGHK
Induced myeloid leukemia cell differentiation protein Mcl-1/Bcl-2-like protein 11 (Homo sapiens), sequence (O43521 whole entry, looked up): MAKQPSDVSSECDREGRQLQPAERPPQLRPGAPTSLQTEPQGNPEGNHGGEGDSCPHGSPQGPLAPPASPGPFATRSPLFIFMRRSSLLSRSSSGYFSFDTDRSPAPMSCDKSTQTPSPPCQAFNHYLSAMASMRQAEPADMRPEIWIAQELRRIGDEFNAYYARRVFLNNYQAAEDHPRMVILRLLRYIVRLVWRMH
Induced myeloid leukemia cell differentiation protein Mcl-1/Bcl-2-like protein 11 (Homo sapiens), sequence (Q07820 whole entry, looked up): as the sequence (Q07820 whole entry) above
Bcl-2-like protein 11/Bcl-2-related protein A1 (Homo sapiens), sequence (O43521 whole entry, looked up, one chain of several): as the sequence (O43521 whole entry, looked up) above

C=CC(=O)NCC1NC(=O)[C@@](C)(NC(C)=O)CCC/C=C/CCC[C@@](C)(C(=O)N[C@@H](CC(C)C)C(=O)N[C@@H](CC(C)C)C(=O)N[C@@H](CCCNC(=N)N)C(=O)N[C@H]2CCCCNC(=O)C[C@@H](C(=O)N[C@@H](Cc3ccccc3)C(N)=O)NC(=O)[C@H](CC(=O)O)NC(=O)CNC(=O)[C@H]([C@@H](C)CC)NC2=O)NC(=O)[C@H](C)NC(=O)[C@H]([C@@H](C)CC)NC1=O (stereo partly drawn) (Ac-[S5][ξDap](Acryloyl)IA[S5]LLRKIGDDF-NH2; staple (E) 1-5; lactam 9-13)
Activity [1]: Active

C=CC(=O)NCC(NC(=O)[C@@H](NC(C)=O)[C@@H](C)CC)C(=O)N[C@H](C(=O)N[C@@H](C)C(=O)N[C@@H](CCC(N)=O)C(=O)N[C@@H](CCC(=O)O)C(=O)N[C@@H](CC(C)C)C(=O)N[C@@H](CCCNC(=N)N)C(=O)N[C@@]1(C)CCC/C=C/CCC[C@@](C)(C(=O)N[C@@H](Cc2ccccc2)C(=O)N[C@@H](CC(N)=O)C(=O)N[C@@H](C)C(=O)N[C@@H](Cc2ccc(O)cc2)C(=O)N[C@@H](Cc2ccc(O)cc2)C(=O)N[C@@H](C)C(=O)N[C@@H](CCCNC(=N)N)C(=O)N[C@@H](CCCNC(=N)N)C(N)=O)NC(=O)[C@H](CC(=O)O)NC(=O)CNC(=O)[C@H]([C@@H](C)CC)NC1=O)[C@@H](C)CC (stereo partly drawn)
IC50 [2]: 13.5 nM | IC50 [3]: 34.5 nM | Ki [4]: 81.6 nM | Kinact [1]: 0.00239 s⁻¹ | Ratio [5]: 30 mM⁻¹ s⁻¹ | Activity [6]: Active

CCC(=O)NCC1NC(=O)[C@@](C)(NC(C)=O)CCC/C=C/CCC[C@@](C)(C(=O)N[C@@H](CCC(=O)O)C(=O)N[C@@H](CC(C)C)C(=O)N[C@@H](CCCNC(=N)N)C(=O)N[C@H]2CCCCNC(=O)C[C@@H](C(=O)N[C@@H](Cc3ccccc3)C(N)=O)NC(=O)[C@H](CC(=O)O)NC(=O)CNC(=O)[C@H]([C@@H](C)CC)NC2=O)NC(=O)[C@H](C)NC(=O)[C@H]([C@@H](C)CC)NC1=O (stereo partly drawn) (Ac-[S5][ξDap](Propionyl)IA[S5]ELRKIGDDF-NH2; staple (E) 1-5; lactam 9-13)
Activity [7]: inactive | Activity [8]: Active | Activity [6]: inactive

C=CC(=O)NCC(NC(=O)[C@@H](NC(C)=O)[C@@H](C)CC)C(=O)N[C@H](C(=O)N[C@@H](C)C(=O)N[C@@H](CCC(N)=O)C(=O)N[C@@H](CCC(=O)O)C(=O)N[C@@H](CC(C)C)C(=O)N[C@@H](CCCNC(=N)N)C(=O)N[C@@]1(C)CCC/C=C/CCC[C@@](C)(C(=O)N[C@@H](Cc2ccccc2)C(N)=O)NC(=O)[C@H](CC(=O)O)NC(=O)CNC(=O)[C@H]([C@@H](C)CC)NC1=O)[C@@H](C)CC (stereo partly drawn) (Ac-I[ξDap](Acryloyl)IAQELR[S5]IGD[S5]F-NH2; staple (E) 9-13)
IC50 [2]: 54.6 nM | IC50 [3]: 162 nM | Activity [9]: inactive | Activity [10]: inactive | Activity [11]: inactive | Ki [4]: 175 nM | Kinact [1]: 0.00159 s⁻¹ | Ratio [5]: 9 mM⁻¹ s⁻¹ | Activity [6]: Active

CCC(=O)NCC1NC(=O)[C@@](C)(NC(C)=O)CCC/C=C/CCC[C@@](C)(C(=O)N[C@@H](CC(C)C)C(=O)N[C@@H](CC(C)C)C(=O)N[C@@H](CCCNC(=N)N)C(=O)N[C@H]2CCCCNC(=O)C[C@@H](C(=O)N[C@@H](Cc3ccccc3)C(N)=O)NC(=O)[C@H](CC(=O)O)NC(=O)CNC(=O)[C@H]([C@@H](C)CC)NC2=O)NC(=O)[C@H](C)NC(=O)[C@H]([C@@H](C)CC)NC1=O (stereo partly drawn) (Ac-[S5][ξDap](Propionyl)IA[S5]LLRKIGDDF-NH2; staple (E) 1-5; lactam 9-13)
Activity [12]: Active | Activity [3]: Active | Activity [9]: inactive | Activity [10]: inactive | Activity [13]: Dose-dependent effect | IC50 [13]: 8.8 µM | Activity [14]: Non-Toxic | inhibition [15]: Active | inhibition [16]: Active | Activity [17]: Active

C=CC(=O)NCC1NC(=O)[C@@H](NC(C)=O)CCCCNC(=O)C[C@@H](C(=O)N[C@@H](CCC(=O)O)C(=O)N[C@@H](CC(C)C)C(=O)N[C@@H](CCCNC(=N)N)C(=O)N[C@@]2(C)CCC/C=C/CCC[C@@](C)(C(=O)N[C@@H](Cc3ccccc3)C(N)=O)NC(=O)[C@H](CC(=O)O)NC(=O)CNC(=O)[C@H]([C@@H](C)CC)NC2=O)NC(=O)[C@H](C)NC(=O)[C@H]([C@@H](C)CC)NC1=O (stereo partly drawn) (Ac-K[ξDap](Acryloyl)IADELR[S5]IGD[S5]F-NH2; lactam 1-5; staple (E) 9-13)
IC50 [2]: 20.4 nM | IC50 [3]: 108 nM | Activity [9]: inactive | Activity [10]: inactive | Activity [11]: inactive | Ki [4]: 46.7 nM | Kinact [1]: 0.00231 s⁻¹ | Ratio [5]: 54 mM⁻¹ s⁻¹ | Activity [6]: Active

C=CC(=O)NCC1NC(=O)[C@@](C)(NC(C)=O)CCC/C=C/CCC[C@@](C)(C(=O)N[C@@H](CCC(=O)O)C(=O)N[C@@H](CC(C)C)C(=O)N[C@@H](CCCNC(=N)N)C(=O)N[C@@]2(C)CCC/C=C/CCC[C@@](C)(C(=O)N[C@@H](Cc3ccccc3)C(N)=O)NC(=O)[C@H](CC(=O)O)NC(=O)CNC(=O)[C@H]([C@@H](C)CC)NC2=O)NC(=O)[C@H](C)NC(=O)[C@H]([C@@H](C)CC)NC1=O (stereo partly drawn) (Ac-[S5][ξDap](Acryloyl)IA[S5]ELR[S5]IGD[S5]F-NH2; staple (E) 1-5, 9-13)
IC50 [2]: 13.4 nM | IC50 [3]: 51.6 nM | Activity [9]: inactive | Activity [10]: inactive | Activity [11]: inactive | Ki [4]: 133 nM | Kinact [1]: 0.00224 s⁻¹ | Ratio [5]: 16.2 mM⁻¹ s⁻¹ | Activity [6]: Active

CC[C@H](C)[C@H](NC(C)=O)C(=O)N[C@@H](Cc1c[nH]c2ccccc12)C(=O)N[C@H](C(=O)N[C@@H](C)C(=O)N[C@@H](CCC(N)=O)C(=O)N[C@@H](CCC(=O)O)C(=O)N[C@@H](CC(C)C)C(=O)N[C@@H](CCCNC(=N)N)C(=O)N[C@@]1(C)CCC/C=C/CCC[C@@](C)(C(=O)N[C@@H](Cc2ccccc2)C(=O)N[C@@H](CC(N)=O)C(=O)N[C@@H](C)C(=O)N[C@@H](Cc2ccc(O)cc2)C(=O)N[C@@H](Cc2ccc(O)cc2)C(=O)N[C@@H](C)C(=O)N[C@@H](CCCNC(=N)N)C(=O)N[C@@H](CCCNC(=N)N)C(N)=O)NC(=O)[C@H](CC(=O)O)NC(=O)CNC(=O)[C@H]([C@@H](C)CC)NC1=O)[C@@H](C)CC
IC50 [13]: 15.7 µM

C=CC(=O)NCC1NC(=O)[C@@H](NC(C)=O)CCCCNC(=O)C[C@@H](C(=O)N[C@@H](CCC(=O)O)C(=O)N[C@@H](CC(C)C)C(=O)N[C@@H](CCCNC(=N)N)C(=O)N[C@H]2CCCCNC(=O)C[C@@H](C(=O)N[C@@H](Cc3ccccc3)C(N)=O)NC(=O)[C@H](CC(=O)O)NC(=O)CNC(=O)[C@H]([C@@H](C)CC)NC2=O)NC(=O)[C@H](C)NC(=O)[C@H]([C@@H](C)CC)NC1=O (stereo partly drawn) (Ac-K[ξDap](Acryloyl)IADELRKIGDDF-NH2; lactam 1-5, 9-13)
IC50 [2]: 6.5 nM | IC50 [3]: 48 nM | Activity [9]: inactive | Activity [10]: inactive | Activity [11]: inactive | Ki [4]: 30.5 nM | Kinact [1]: 0.00349 s⁻¹ | Ratio [5]: 118 mM⁻¹ s⁻¹ | Activity [6]: Active

C=CC(=O)NCC1NC(=O)[C@@](C)(NC(C)=O)CCC/C=C/CCC[C@@](C)(C(=O)N[C@@H](CCC(=O)O)C(=O)N[C@@H](CC(C)C)C(=O)N[C@@H](CCCNC(=N)N)C(=O)N[C@H]2CCCCNC(=O)C[C@@H](C(=O)N[C@@H](Cc3ccccc3)C(N)=O)NC(=O)[C@H](CC(=O)O)NC(=O)CNC(=O)[C@H]([C@@H](C)CC)NC2=O)NC(=O)[C@H](C)NC(=O)[C@H]([C@@H](C)CC)NC1=O (stereo partly drawn) (Ac-[S5][ξDap](Acryloyl)IA[S5]ELRKIGDDF-NH2; staple (E) 1-5; lactam 9-13)
IC50 [2]: 6.6 nM | IC50 [3]: 29.2 nM | Activity [9]: inactive | Activity [10]: inactive | Activity [11]: inactive | Ki [4]: 10 nM | Kinact [1]: 0.00367 s⁻¹ | Ratio [5]: 399 mM⁻¹ s⁻¹ | Activity [7]: Active | Activity [18]: Active | Activity [6]: Active
